Screening results as filed in PubChem.
Most compounds without a hit are left out; they make up all but 2.1% or so of the library.
TNF necrop inh – blocks TNF-alpha induced death of Jurkat FADD-/- cells; Jurkat FADD-/- TNF necroptosis rescue, ATP luminescence, 24 h; 0 = TNF only, 100 = no-TNF cells; AID 463075; activation (protection from cell death), % at 10 µM; actives 0.068% (n = 220,000);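 active = activation, meaning protection from cell death, of at least 50% relative to plate controls; inactive = activation below 50%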;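 also: necroptosis triggered by 40 ng/mL TNF-alpha added together with compound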
STAT1 blocker – reduces IFN-gamma driven STAT1 reporter signal. NIH 3T3 STAT1-luciferase reporter, luminescence. inhibition, % at 5.5 µM. actives 0.35% (n = 200,000);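 active = inhibition above a set limit, the mean inhibition across all tested compounds plus 3 SD, cut at about 34% in these data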;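 also: 0% = IFN-gamma with DMSO and 100% = IFN-gamma with 300 µM nifuroxazide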
STAT3 activator – STAT3 signaling activation | activation (% of control), % at 5.6 µM | actives 0.91% (n = 190,000) | AID 871 | U3A cells, IL-6 STAT3-luciferase reporter, luminescence; 100% = signal with IL-6 EC80 alone;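 active = activation above the screen-wide mean of compound activation plus 3 SD, cut at about 130% in these data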;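 also: 0% = background luminescence of wells with medium and substrate only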
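system = STAT3-luciferase reporter U3A cells | reagent = IL-6 stimulus at 33 ng/mL final | timing = 1 h compound pre-exposure, 6 h IL-6 stimulation, 37 °C | measured by = luminescence | evaluation = % activation versus median of IL-6-stimulated wells | control set = IL-6-only wells as 100% reference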
STAT3 inh-1 – STAT3 signaling inhibition. U3A cells, IL-6 STAT3-luciferase reporter, luminescence; host cell line lacks STAT1. inhibition, % at 5.5 µM. actives 0.89% (n = 190,000). AID 862;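 active = inhibition above the mean inhibition across all screened compounds plus 3 SD, cut at about 44% in these data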;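 also: 0% = DMSO only wells and 100% = 100 µM nifuroxazide control wells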
zVAD death inh – blocks zVAD induced death of L929 cells. L929 zVAD necroptosis rescue, ATP luminescence, 24 h; with zVAD 60 µM. viability rescue, % at 10 µM. actives 0.38% (n = 220,000);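 active = activation, scaled between plate controls, above about 75%, limit read from the data; inactive = activation under that limit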;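 also: 0% = zVAD with DMSO and 100% = DMSO alone without zVAD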
STAT3 inh-2 – confirmation of STAT3 signaling inhibitors; shares compounds with STAT3 inh-1; U3A cells, IL-6 STAT3 luciferase reporter, luminescence; cell line lacks STAT1; actives 45% (n = 1,200); AID 1265; inhibition, % at 5.7 µM;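 active = inhibition above the hit cutoff computed for the primary STAT3 screen, cut at about 44% in these data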;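 also: 0% = IL-6 plus DMSO and 100% = IL-6 plus nifuroxazide control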
NFkB inh 2 – counter-screen for STAT3 inhibitors: NF-kappaB inhibition. shares compounds with STAT3 inh-1. HEK293T NF-kB luciferase reporter, TNF-alpha induced. inhibition, % at 5.7 µM. actives 36% (n = 1,200). AID 1308;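 active = inhibition above the mean of solvent-only control wells plus 3 SD, cutoff set per campaign, cut at about 13% in these data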;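 also: 0% = TNF-alpha with DMSO and 100% = TNF-alpha with MG high control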
STAT1 inh 2 – inhibits STAT1, counter-screen to STAT3 inhibitors. AID 1317. actives 27% (n = 1,200). shares compounds with STAT3 inh-1. NIH 3T3 STAT1-luciferase reporter, IFN-gamma induced, luminescence. inhibition, % at 5.7 µM;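 active = inhibition above the mean plus 3 SD of solvent-only control wells, limit set per screening run, cut at about 16% in these data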;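 also: 0% = DMSO with IFN-gamma and 100% = nifuroxazide control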
* hit, by the source's call; · = no result shown; ! = not confirmed by another sample.

SMILES	TNF necrop inh	STAT1 blocker	STAT3 activator	STAT3 inh-1	zVAD death inh	STAT3 inh-2	NFkB inh 2	STAT1 inh 2
CCOc1ccc(N=c2scc(-c3ccc(OC)cc3)n2CCO)cc1	-3	3	54	59*	0	18	-2	-5
COc1ccc(NS(=O)(=O)c2cccc(NC(=O)c3ccc(S(=O)(=O)N4CCCCCC4)cc3)c2)cc1	-2	20	49	61*	0	69*	23*	25*
COC(=O)c1ccc(SCC(=O)N2CCC(C)CC2)c([N+](=O)[O-])c1	1	-18	112	-18	1	·	·	·
Brc1ccc(-c2cn3nc4c(nc3n2)CCCC4)cc1	0	30	38	77*	1	25	-38	-119
COc1ccc(Cn2c(/C=C/c3ccccc3)nc3ccccc32)cc1	-10	-64	120	-19	0	·	·	·
Cc1ccc(Cl)cc1N1CCN(C(=O)COc2ccc(S(=O)(=O)NC(C)C)cc2)CC1	-8	11	55	60*	0	49*	10	10
O=C(O)CSC(=S)N1CCCC1	-1	·	·	·	0	·	·	·
O=C(CCl)N(c1ccccc1)c1c[nH]c2ccccc12	-13	34	64	45*	36	31	19*	28*
Cc1ccc(-c2nc(NC(=O)c3nn(C)cc3[N+](=O)[O-])sc2C)cc1	-16	36*	57	54*	22	24	15*	4
Cc1ccsc1C(=O)Nc1ccc2c(c1)OCCO2	4	-28	54	55*	0	14	-17	-77
CC1CCC(C(C)C)C(OC(=O)Cn2c(-c3ccccc3)[n+](C)c3ccccc32)C1 (centres undefined)	-6	20	57	53*!	10	34	3	22*
O=C(Nc1nc2c(F)cc(F)cc2s1)c1ccccn1	-7	19	48	66*	6	34	-20	-131
Fc1cccc(F)c1/C=C/c1ccc2ccccc2n1	-1	-3	55	56*	0	7	23*	-30
O=[N+]([O-])c1cc2c(cc1/C=N/Nc1nc(N3CCCC3)nc(N3CCCC3)n1)OCO2	2	6	90	14	2	·	·	·
CN=CC1=C(O)c2ccccc2C1=O	1	-8	103	2	1	·	·	·
Cc1ccc2nc(-c3ccc(NC(=O)C4CCCO4)cc3)[nH]c2c1 (centres undefined)	4	6	41	72*	2	32	-4	-104
Clc1ccc(-n2nnnc2-c2cnc3ccc(Cl)cc3c2-c2ccccc2)cc1	-2	·	·	·	2	·	·	·
Cc1cc(-c2nnc3n2CCCCC3)c(C)n1-c1ccccc1	-3	1	96	9	0	·	·	·
CCN(CC)c1ccc(/C=C/c2nc3ccccc3s2)cc1	-2	23	50	66*	1	23	-8	-91
Cc1cc(C)cc(Nc2c3c(nc4ncnn24)CCC3)c1	-2	5	97	8	3	·	·	·
Cc1ccc(SCc2cn3c(C)csc3n2)cc1	1	-28	55	54*	0	22	-21	-70
O=C(Nc1ccc(-c2nc3cccnc3s2)cc1)C1CCCO1 (centres undefined)	-3	23	27	84*	·	66*	16*	-14
OC1(c2ccc(OC(F)F)cc2)CSC(=Nc2cccnc2)N1C1CC1 (centres undefined)	-7	15	60	53*	0	40	3	10
CCOC(=O)c1c(NC(=O)c2nn(CC)cc2Br)sc(C)c1C	-1	-6	96	8	0	·	·	·
N#Cc1nc(N2CCCC2)nc(N2CCCC2)n1	-12	7	52	56*	0	56*	28*	6
SMILES	TNF necrop inh	STAT1 blocker	STAT3 activator	STAT3 inh-1	zVAD death inh	STAT3 inh-2	NFkB inh 2	STAT1 inh 2
O=c1[nH]nc(-c2ccccc2)c2ccccc12	0	·	·	·	1	·	·	·
O=C1C2C3c4ccccc4C(c4ccccc43)C2c2nc3ccccc3n21 (centres undefined)	-10	3	48	64*	2	59*	12	-2
Cc1ccsc1/C=C/c1ccc2ccccc2n1	-5	16	69	46*	0	46*	20*	7
Cc1ccc2nc(Nc3ccccc3)c(/C=N/O)c(=O)n2c1	-6	8	95	10	0	·	·	·
C=C(C)COc1ccc(-c2nc(N)ncc2-c2ccc(OC)cc2)c(O)c1	-1	1	111	-8	3	·	·	·
COc1ccc(N(CC(=O)Nc2ccc(OC)c(Cl)c2)S(=O)(=O)c2c(C)noc2C)cc1	-1	4	99	9	1	·	·	·
Cc1nccc2[nH]c(=O)c(C(=O)NC(C)CCc3ccccc3)cc12 (centres undefined)	1	18	100	12	-1	·	·	·
O=[N+]([O-])c1ccc(/C=N/N=C/c2ccc([N+](=O)[O-])o2)o1	8	-89	54	58*	-1	13	-47	-46
Cc1cnc(NC(=O)c2sc3ccccc3c2Cl)s1	0	-65	46	64*	·	15	24*	-50
Cc1cc(CNC(=O)c2cccc([N+](=O)[O-])c2C)c2ccccc2n1	-4	25	60	51*	-1	54*	14*	22*
CCOC(=O)Cc1csc(N/N=C/c2ccc(C(F)(F)F)cc2)n1	-3	26	57	60*	1	22	13*	-47
O=C(Nc1nccs1)c1ccc2nccnc2c1	4	-22	94	15	34	·	·	·
CC1CCc2c(C(=O)Nc3ccc(OC(F)(F)F)cc3)csc2C1 (centres undefined)	3	1	93	7	2	·	·	·
CC(=O)Nc1nc(-c2ccc([N+](=O)[O-])cc2)cs1	-1	-14	82	28	1	·	·	·
Cc1ccc2nc(-c3ccccc3N)[nH]c2c1	0	21	47	67*	2	12	-37	-149
COc1ccc(-c2cc(=O)c3cc(OC)ccc3o2)cc1	-1	-25	42	73*	64	53*	31*	-47
CS(=O)(=O)N(CC(=O)Nc1ccc2c(c1)OCCO2)Cc1ccccc1	0	1	98	6	0	·	·	·
CCOC(=O)c1c(NC(=O)N/N=C/c2ccccc2OCC)sc(C(C)=O)c1C	2	0	89	14	1	·	·	·
CCn1c(N2CCN(CC(=O)c3c(C)n(C)c4ccccc34)CC2)nc2c1c(=O)[nH]c(=O)n2C	-8	3	93	12	0	·	·	·
CNc1nnc(-c2ccncc2)s1	-3	-5	104	-3	1	·	·	·
O=C(Nc1ccccc1)c1c(F)cccc1F	0	-1	88	18	0	·	·	·
